ChEMBL document CHEMBL2146414, “Lignan derivatives from Krameria lappacea roots inhibit acute inflammation in vivo and pro-inflammatory mediators in vitro” (J Nat Prod, 2011)
pIC50: −log10 of the molar value. Each block holds one molecule with its values, some of them ahead of it. The source made the active and inactive calls. The rule behind the calls is not given here.

Experiments:
[1] = tested on: Mus musculus; assay: Antiinflammatory effect in CD1 mouse ear dermatitis model assessed as preservance of mast cell degranulation at 0.4 umol administered topically per cm'2 of ear measured after 6 hrs post dermatitis induction relative to control; assay type: functional, organism-based
Method in brief: (§1)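 Male CD-1 mice (28–32 g) anesthetized with ketamine 145 mg/kg ip; right ear (about 1 cm2) given 80 μg croton oil in 15 μL acetone with test substance co-applied in acetone; controls irritant only; left ear untreated. Ears fixed in 10% formalin, paraffin-embedded, 10 μm sections stained hematoxylin-eosin or Giemsa, examined by light microscopy at set times after induction.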

[2] = tested on: Mus musculus; assay: Antiinflammatory effect in CD1 mouse ear dermatitis model assessed as reduction in cellular changes at 0.4 umol administered topically per cm'2 of ear measured after 6 hrs post dermatitis induction relative to control; assay type: functional, organism-based; method in brief: as §1
[3] = tested on: Mus musculus; assay: Antiinflammatory effect in CD1 mouse ear dermatitis model assessed as reduction in vascular changes at 0.4 umol administered topically per cm'2 of ear measured after 6 hrs post dermatitis induction relative to control; assay type: functional, organism-based; method in brief: as §1
[4] = tested on: Mus musculus; assay: Antiinflammatory effect in CD1 mouse ear dermatitis model assessed as reduction in leukocyte infiltration-based myeloperoxidase at 0.4 umol administered topically per cm'2 of ear measured after 6 hrs post dermatitis induction relative to control; assay type: functional, organism-based
Method in brief: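 CD-1 mice, croton oil 80 μg in acetone on right ear with topical test substance; ear punch (6 mm) homogenized in 0.1 M sodium acetate pH 4.2 with 0.1% HTAB, centrifuged 15000g 5 min; supernatant myeloperoxidase measured with TMB (2.83 mM) and 0.7 mM H2O2, 5 min at 25 °C, stopped with acetic acid, A620; duplicates; units = nM TMB oxidized/min.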

[5] = tested on: Mus musculus; assay: Antiinflammatory activity in CD1 mouse ear dermatitis model assessed as inhibition of Croton oil-induced ear edema at 0.4 umol administered topically per cm'2 of ear measured 48 hrs after induction of dermatitis relative to untreated control
[6] = tested on: Mus musculus; assay: Antiinflammatory activity in CD1 mouse ear dermatitis model assessed as inhibition of Croton oil-induced ear edema at 0.10 umol administered topically per cm'2 of ear measured after induction of dermatitis relative to untreated control; assay type: functional
Method in brief: (§2)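 Male CD-1 mice (28–32 g), anesthetized with ketamine 145 mg/kg i.p.; right ear (about 1 cm2) given 80 μg croton oil in 15 μL acetone, with test substance co-applied in acetone; left ear left untreated. Controls received irritant only. 6 mm punches taken from both ears; edema = weight difference treated minus untreated; % inhibition vs controls. ID50 by graphic interpolation of log dose–effect curves; ANOVA with Dunnett's test.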

[7] = tested on: Mus musculus; assay: Antiinflammatory activity in CD1 mouse ear dermatitis model assessed as inhibition of Croton oil-induced ear edema administered topically per cm'2 of ear measured after induction of dermatitis relative to untreated control; assay type: functional
[8] = tested on: Mus musculus; assay: Antiinflammatory activity in CD1 mouse ear dermatitis model assessed as inhibition of Croton oil-induced ear edema at 1 umol administered topically per cm'2 of ear measured after induction of dermatitis relative to untreated control; assay type: functional; method in brief: as §2
[9] = tested on: Mus musculus; assay: Antiinflammatory effect in CD1 mouse ear dermatitis model assessed as reduction in mast cell degranulation at 0.4 umol administered topically per cm'2 of ear measured after 6 hrs post dermatitis induction relative to control; assay type: functional, organism-based; method in brief: as §1
[10] = tested on: Mus musculus; assay: Antiinflammatory activity in CD1 mouse ear dermatitis model assessed as inhibition of Croton oil-induced ear edema at 0.30 umol administered topically per cm'2 of ear measured after induction of dermatitis relative to untreated control; assay type: functional; method in brief: as §2
[11] = tested on: Mus musculus; assay: Antiinflammatory effect in CD1 mouse ear dermatitis model assessed as dermal swelling at 0.4 umol administered topically per cm'2 of ear after 9 hrs of post dermatitis induction relative to control; assay type: functional, organism-based; method in brief: as §1
[12] = tested on: Mus musculus; assay: Antiinflammatory effect in CD1 mouse ear dermatitis model assessed as reduction in vascular changes at 0.04 umol administered topically per cm'2 of ear measured after 6 hrs post dermatitis induction relative to control; assay type: functional, organism-based; method in brief: as §1
[13] = tested on: Mus musculus; assay: Antiinflammatory activity in CD1 mouse ear dermatitis model assessed as inhibition of Croton oil-induced ear edema at 0.01 umol administered topically per cm'2 of ear measured after induction of dermatitis relative to untreated control; assay type: functional; method in brief: as §2
[14] = tested on: Mus musculus; assay: Antiinflammatory activity in CD1 mouse ear dermatitis model assessed as inhibition of Croton oil-induced ear edema at 0.03 umol administered topically per cm'2 of ear measured after induction of dermatitis relative to untreated control; assay type: functional; method in brief: as §2
[15] = tested on: Mus musculus; assay: Antiinflammatory activity in CD1 mouse ear dermatitis model assessed as reduction in AUC of Croton oil-induced ear edema response at 0.04 umol administered topically per cm'2 of ear measured 48 hrs after induction of dermatitis relative to untreated control; assay type: functional
Method in brief: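 Croton oil dermatitis on the right ear of anesthetized male CD-1 mice, with compound co-applied topically in acetone. Ear punch weight difference (treated minus untreated ear) measured at several times up to 48 h.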

[16] = tested on: Mus musculus; assay: Antiinflammatory activity in CD1 mouse ear dermatitis model assessed as reduction in AUC of global leukocyte infiltration-based myeloperoxidase activity at 0.04 umol administered topically per cm'2 of ear measured 3 to 48 hrs post dermatitis induction relative to untreated control; assay type: functional
Method in brief: (§3)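 Same croton oil ear model in CD-1 mice. The ear punch is homogenized in 0.1 M acetate pH 4.2 with 0.1% HTAB and centrifuged 15000g for 5 min. Supernatant myeloperoxidase is assayed with 2.83 mM TMB plus 0.7 mM H2O2 for 5 min at 25 °C, stopped with acetic acid, A620, duplicates.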

[17] = tested on: Mus musculus; assay: Antiinflammatory effect in CD1 mouse ear dermatitis model assessed as reduction in cellular changes at 0.04 umol administered topically per cm'2 of ear measured after 6 hrs post dermatitis induction relative to control; assay type: functional, organism-based; method in brief: as §1
[18] = tested on: Mus musculus; assay: Antiinflammatory activity in CD1 mouse ear dermatitis model assessed as inhibition of Croton oil-induced ear edema at 0.04 umol administered topically per cm'2 of ear measured 6 hrs after induction of dermatitis relative to untreated control; assay type: functional; method in brief: as §2
[19] = tested on: Mus musculus; assay: Antiinflammatory activity in CD1 mouse ear dermatitis model assessed as inhibition of Croton oil-induced ear edema at 0.04 umol administered topically per cm'2 of ear measured 12 hrs after induction of dermatitis relative to untreated control; assay type: functional; method in brief: as §2
[20] = tested on: Mus musculus; assay: Antiinflammatory activity in CD1 mouse ear dermatitis model assessed as reduction in leukocyte infiltration-based myeloperoxidase activity at 0.04 umol administered topically per cm'2 of ear measured 3 to 48 hrs post dermatitis induction relative to untreated control; assay type: functional; method in brief: as §3
[21] = Inhibition of NFkappaB activity transfected in HEK293 cells pretreated for 1 hr before 6 hrs of LPS challenge by luciferase reporter gene assay; details: Homo sapiens
[22] = tested on: Radical scavenging activity; assay: Antioxidant activity assessed as DPPH free radical scavenging activity after 30 mins by spectrophotometry; assay type: functional; details: read-out: IC50

Compound: COc1ccc2c(c1)c(CC(=O)O)c(C)n2C(=O)c1ccc(Cl)cc1 [INDOMETHACIN]
- inhibition [1]: Active
- inhibition [2]: Active
- inhibition [3]: Active
- inhibition [4]: Active
- inhibition [5]: inactive
- inhibition (INH) [6]: 25%
- ID50 [7]: 0.29 umol/cm2
- inhibition (INH) [8]: 80%
- inhibition [9]: Active
- inhibition (INH) [10]: 51%
- inhibition [11]: inactive

Compound: C[C@]12CCC(=O)C=C1CC[C@@H]1[C@@H]2[C@@H](O)C[C@@]2(C)[C@H]1CC[C@]2(O)C(=O)CO [HYDROCORTISONE]
- inhibition [12]: Active
- inhibition (INH) [13]: 29%
- inhibition (INH) [14]: 55%
- inhibition (INH) [6]: 77%
- inhibition (INH) [15]: 69%
- inhibition (INH) [16]: 51%
- inhibition [17]: Active
- ID50 [7]: 0.03 umol/cm2
- inhibition (INH) [18]: 79%
- inhibition (INH) [19]: 60%
- inhibition (INH) [20]: 35%

Compound: C=C1C(=O)O[C@@H]2[C@H]3O[C@]3(C)CC/C=C(\C)CC[C@@H]12
- pIC50 [21]: 5.85

- pIC50 [22]: 4.62
Compound: O=C1O[C@H]([C@@H](O)CO)C(O)=C1O [ASCORBIC ACID]
